According to ChEMBL document CHEMBL4619773, “Chemoreactive-Inspired Discovery of Influenza A Virus Dual Inhibitor to Block Hemagglutinin-Mediated Adsorption and Membrane Fusion” (J Med Chem, 2020):
The source made the active and inactive calls. No cut-off for these calls is given here.

Columns and labels:
[1] = tested on: Influenza A virus; assay: Antiviral activity against Influenza A virus (A/Puerto Rico/8/1934(H1N1)) infected in Kunming mouse assessed as decrease in lung TNFalpha level at 10 mg/kg/day, po starting 4 hrs after viral challenge and continued for 4 days by ELISA; assay type: functional, organism-based
Summary of the method: (§1)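 Four-week-old female Kunming mice received PR8 intranasally (500 PFU/mouse in 40 µL PBS) and were then dosed once daily orally or intranasally. Lungs were collected on day 4, and TNF-α and IL-6 in lung tissue were measured by ELISA.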

[2] = tested on: Influenza A virus; assay: Antiviral activity against Influenza A virus (A/Puerto Rico/8/1934(H1N1)) infected in Kunming mouse assessed as mouse survival at 10 mg/kg/day, po starting 4 hrs after viral challenge and continued for 7 days by plaque assay; assay type: functional
Summary of the method: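 Groups of 10 female Kunming mice were infected intranasally with PR8 (1000 PFU/mouse) on day 0 and dosed once daily for seven days. Weight and clinical signs were recorded daily. Mice losing more than 25% of pre-infection weight were scored dead and euthanized; survivors were killed on day 14.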

[3] = tested on: Influenza A virus; assay: Antiviral activity against Influenza A virus (A/Puerto Rico/8/1934(H1N1)) infected in Kunming mouse assessed as decrease in lung IL6 level at 10 mg/kg/day, po starting 4 hrs after viral challenge and continued for 4 days by ELISA; assay type: functional, organism-based; summary of the method: as §1
[4] = tested on: Influenza A virus; assay: Antiviral activity against Influenza A virus (A/Puerto Rico/8/1934(H1N1)) infected in MDCK cells assessed as inhibition of virus-induced cytopathic effect incubated for 48 hrs by crystal violet staining based assay; assay type: functional, organism-based
Summary of the method: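 MDCK cells were infected at MOI 0.1, the inoculum was removed, and compounds were added in triplicate. After 48 h the cells were fixed in 4% formaldehyde (20 min, RT) and stained with 0.1% crystal violet (30 min). Dye was solubilized in methanol and read at 570 nm.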

[5] = tested on: Influenza A virus (A/Aichi/2/1968(H3N2)); assay: Binding affinity to Influenza A virus (A/Aichi/2/1968(H3N2)) Hemagglutinin at 1.5625 to 50 uM by SPR assay
Summary of the method: (§2)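 HA protein was immobilized on CM5 chips. Compound (50, […], 12.5, 6.25, 3.125, 1.5625 µM) was injected for 2 min, followed by a 10-min PBST wash and regeneration with 2 mM NaOH for 30 s. Runs were at 25 °C with 2 µl/s flow, using a blank HA-free reference channel. KD was obtained from kinetic fitting.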

[6] = Selectivity index, ratio of CC50 for cytotoxicity in dog MDCK cells assessed as reduction in cell viability incubated for 48 hrs by crystal violet staining based assay to […] in dog MDCK cells assessed as reduction in cell viability incubated for 48 hrs by crystal violet staining based assay
[7] = target: Hemagglutinin (Influenza A virus (A/Puerto Rico/8/1934(H1N1)), UniProt P03452); assay: Binding affinity to Influenza A virus (A/Puerto Rico/8/1934(H1N1)) Hemagglutinin at 1.5625 to 50 uM by SPR assay; summary of the method: as §2
Sequence of Hemagglutinin (Influenza A virus (A/Puerto Rico/8/1934(H1N1)), UniProt P03452) (P03452 whole entry): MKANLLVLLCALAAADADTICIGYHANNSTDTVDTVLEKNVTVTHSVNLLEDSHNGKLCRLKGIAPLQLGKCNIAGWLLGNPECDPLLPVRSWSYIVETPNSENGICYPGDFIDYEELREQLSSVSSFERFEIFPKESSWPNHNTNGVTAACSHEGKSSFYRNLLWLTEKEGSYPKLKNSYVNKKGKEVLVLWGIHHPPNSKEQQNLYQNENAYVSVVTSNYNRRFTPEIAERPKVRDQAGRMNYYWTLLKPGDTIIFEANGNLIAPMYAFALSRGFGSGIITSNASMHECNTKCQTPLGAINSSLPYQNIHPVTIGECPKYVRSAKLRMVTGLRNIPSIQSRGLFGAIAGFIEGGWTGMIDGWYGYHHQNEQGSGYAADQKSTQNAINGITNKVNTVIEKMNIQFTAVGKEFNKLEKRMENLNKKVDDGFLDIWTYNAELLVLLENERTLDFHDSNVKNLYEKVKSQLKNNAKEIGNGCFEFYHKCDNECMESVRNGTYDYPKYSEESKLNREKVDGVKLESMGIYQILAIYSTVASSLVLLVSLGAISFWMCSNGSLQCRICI

[8] = Cytotoxicity in dog MDCK cells assessed as reduction in cell viability incubated for 48 hrs by crystal violet staining based assay; set-up: species or system Canis lupus familiaris

CCOC(=O)C1=C[C@@H](OC(CC)CC)[C@H](NC(C)=O)[C@@H](N)C1 [OSELTAMIVIR]
Activity [1]: Active | survival at 10 mg/kg/day [2]: 100% | Activity [3]: Active

CC(=O)c1cc(C)c(O)c(Cc2[nH]c3cccc(Br)c3c2Cc2c(O)c(C)cc(C(C)=O)c2O)c1O
IC50 [4]: > 100 µM

CC(=O)c1cc(C)c(O)c(Cc2c(Cc3c(O)c(C)cc(C(C)=O)c3O)n(Cc3c(O)c(C)cc(C(C)=O)c3O)c3ccccc23)c1O
IC50 [4]: > 100 µM

CC(=O)c1cc(C)c(O)c(Cc2cn(Cc3c(O)c(C)cc(C(C)=O)c3O)c3cccc(Br)c23)c1O
IC50 [4]: > 100 µM

CCOC(=O)c1c(CSc2ccccc2)n(C)c2cc(Br)c(O)c(CN(C)C)c12 [UMIFENOVIR]
Activity [5]: Active | Ratio CC50/IC50 [6]: 10.4 | IC50 [4]: 32.5 µM | Kd ([7]; read-out: Kd): 11.1 µM

CC(=O)NC1[C@H]([C@H](O)[C@H](O)CO)O[C@@](O[C@H]2[C@@H](O)[C@@H](CO)O[C@@H](O[C@@H]([C@H](O)[C@@H](O)C=O)[C@H](O)CO)[C@@H]2O)(C(=O)O)C[C@@H]1O (stereo not given in full)
Activity [5]: Active | Kd ([7]; read-out: Kd): 4.5 µM

CC(=O)c1cc(C)c(O)c(CNc2cc(C(F)(F)F)cc(C(F)(F)F)c2)c1O
IC50 [4]: > 100 µM

CC(=O)c1cc(C)c(O)c(Cc2c[nH]c3ccccc23)c1O
Kd [7]: Not Active

CC(=O)c1cc(C)c(O)c(Cc2c(Cc3c(O)c(C)cc(C(C)=O)c3O)n(Cc3c(O)c(C)cc(C(C)=O)c3O)c3cccc(Br)c23)c1O
IC50 [4]: > 100 µM

CC(=O)c1cc(C)c(O)c(Cc2[nH]c3ccc(C)cc3c2Cc2c(O)c(C)cc(C(C)=O)c2O)c1O
CC50 at 48 h [8]: 681 µM | Ratio CC50/IC50 [6]: 17.1 | IC50 [4]: 39.8 µM

NC(=O)c1ncn([C@@H]2O[C@H](CO)[C@@H](O)[C@H]2O)n1 [RIBAVIRIN]
Ratio CC50/IC50 [6]: 20.8 | IC50 [4]: 98.3 µM
